Test results published in ChEMBL document CHEMBL5058577, “EUbOPEN Chemogenomics Library 2 (Multiplex)” (2022).

System: HEK-293T
Assay: Multiplex assay against HEK293T
Format: toxicity, cell-based
Conditions: human
In short: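 Four dyes were applied at seeding to live cells: Hoechst33342, BioTracker Green Microtubule Cytoskeleton Dye, MitoTracker Red and Annexin V Alexa Fluor 680. Imaging after compound addition used a CQ1 microscope at 37°C and 5% CO2. CellPathfinder machine-learning gating then sorted cells into Hoechst high-intensity objects or normal cells, normal cells into healthy, pyknosed or fragmented nuclei, and pyknosed cells into mitotic or apoptotic, with tubulin, mitochondrial-mass and membrane-permeability phenotypes given as per cents of healthy-nucleus cells.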

[1] = 12 h, 1 µM, compound concentration 1 uM, replicate 1
[2] = 12 h, 1 µM, compound concentration 1 uM, replicate 2
[3] = 12 h, 10 µM, compound concentration 10 uM, replicate 1
[4] = 12 h, 10 µM, compound concentration 10 uM, replicate 2
[5] = 24 h, 1 µM, compound concentration 1 uM, replicate 1
[6] = 24 h, 1 µM, compound concentration 1 uM, replicate 2
[7] = 24 h, 10 µM, compound concentration 10 uM, replicate 1
[8] = 24 h, 10 µM, compound concentration 10 uM, replicate 2
[9] = 48 h, 1 µM, compound concentration 1 uM, replicate 1
[10] = 48 h, 1 µM, compound concentration 1 uM, replicate 2
[11] = 48 h, 10 µM, compound concentration 10 uM, replicate 1
[12] = 48 h, 10 µM, compound concentration 10 uM, replicate 2

## Cn1cc(C(=O)OCC2CCN(CCNS(C)(=O)=O)CC2)c2ccccc21
[1]
  Population Apoptotic (%): 39%
  Population Fragmented Nuclei (%): 5%
  Population Healthy Nuclei (%): 83%
  Population Hoechst High Intensity Objects (%): 7%
  Population Membrane Permeable-Phenotype (%): 0%
  Population Mitochondria Different-Phenotype (%): 35%
  Population Mitotic Cells (%): 60%
  Population Normal (%): 92%
  Population Pyknosed Nuclei (%): 10%
  Population Tubulin-Different-Phenotype (%): 22%
  Total Cell Count: 466
[2]
  Population Apoptotic (%): 56%
  Population Fragmented Nuclei (%): 9%
  Population Healthy Nuclei (%): 76%
  Population Hoechst High Intensity Objects (%): 8%
  Population Mitochondria Different-Phenotype (%): 62%
  Population Mitotic Cells (%): 43%
  Population Normal (%): 91%
  Population Pyknosed Nuclei (%): 14%
  Population Tubulin-Different-Phenotype (%): 28%
  Total Cell Count: 248
[3]
  Population Apoptotic (%): 47%
  Population Fragmented Nuclei (%): 10%
  Population Healthy Nuclei (%): 73%
  Population Hoechst High Intensity Objects (%): 6%
  Population Membrane Permeable-Phenotype (%): 0%
  Population Mitochondria Different-Phenotype (%): 55%
  Population Mitotic Cells (%): 52%
  Population Normal (%): 93%
  Population Pyknosed Nuclei (%): 15%
  Population Tubulin-Different-Phenotype (%): 53%
  Total Cell Count: 479
[4]
  Population Apoptotic (%): 43%
  Population Healthy Nuclei (%): 71%
  Population Hoechst High Intensity Objects (%): 10%
  Population Mitochondria Different-Phenotype (%): 73%
  Population Mitotic Cells (%): 56%
  Population Normal (%): 89%
  Population Pyknosed Nuclei (%): 18%
  Population Tubulin-Different-Phenotype (%): 47%
  Total Cell Count: 393
[5]
  Population Apoptotic (%): 29%
  Population Fragmented Nuclei (%): 6%
  Population Healthy Nuclei (%): 82%
  Population Hoechst High Intensity Objects (%): 4%
  Population Membrane Permeable-Phenotype (%): 1%
  Population Mitochondria Different-Phenotype (%): 21%
  Population Mitotic Cells (%): 70%
  Population Normal (%): 95%
  Population Pyknosed Nuclei (%): 10%
  Population Tubulin-Different-Phenotype (%): 16%
  Total Cell Count: 650
[6]
  Population Apoptotic (%): 48%
  Population Fragmented Nuclei (%): 12%
  Population Healthy Nuclei (%): 76%
  Population Hoechst High Intensity Objects (%): 5%
  Population Membrane Permeable-Phenotype (%): 0%
  Population Mitochondria Different-Phenotype (%): 42%
  Population Mitotic Cells (%): 51%
  Population Normal (%): 94%
  Population Tubulin-Different-Phenotype (%): 17%
  Total Cell Count: 283
[7]
  Population Apoptotic (%): 35%
  Population Fragmented Nuclei (%): 11%
  Population Healthy Nuclei (%): 74%
  Population Hoechst High Intensity Objects (%): 5%
  Population Membrane Permeable-Phenotype (%): 1%
  Population Mitochondria Different-Phenotype (%): 43%
  Population Mitotic Cells (%): 64%
  Population Normal (%): 94%
  Population Pyknosed Nuclei (%): 13%
  Population Tubulin-Different-Phenotype (%): 50%
  Total Cell Count: 587
[8]
  Population Apoptotic (%): 48%
  Population Fragmented Nuclei (%): 10%
  Population Healthy Nuclei (%): 79%
  Population Hoechst High Intensity Objects (%): 6%
  Population Membrane Permeable-Phenotype (%): 0%
  Population Mitochondria Different-Phenotype (%): 56%
  Population Mitotic Cells (%): 51%
  Population Normal (%): 93%
  Population Pyknosed Nuclei (%): 9%
  Population Tubulin-Different-Phenotype (%): 37%
  Total Cell Count: 491
[9]
  Population Apoptotic (%): 25%
  Population Fragmented Nuclei (%): 12%
  Population Healthy Nuclei (%): 78%
  Population Hoechst High Intensity Objects (%): 3%
  Population Membrane Permeable-Phenotype (%): 1%
  Population Mitochondria Different-Phenotype (%): 12%
  Population Mitotic Cells (%): 74%
  Population Normal (%): 96%
  Population Pyknosed Nuclei (%): 8%
  Population Tubulin-Different-Phenotype (%): 10%
  Total Cell Count: 1090
[10]
  Population Apoptotic (%): 44%
  Population Fragmented Nuclei (%): 11%
  Population Healthy Nuclei (%): 82%
  Population Hoechst High Intensity Objects (%): 4%
  Population Membrane Permeable-Phenotype (%): 3%
  Population Mitochondria Different-Phenotype (%): 23%
  Population Mitotic Cells (%): 55%
  Population Normal (%): 95%
  Population Pyknosed Nuclei (%): 6%
  Population Tubulin-Different-Phenotype (%): 11%
  Total Cell Count: 490
[11]
  Population Apoptotic (%): 38%
  Population Fragmented Nuclei (%): 16%
  Population Healthy Nuclei (%): 77%
  Population Hoechst High Intensity Objects (%): 6%
  Population Membrane Permeable-Phenotype (%): 1%
  Population Mitochondria Different-Phenotype (%): 31%
  Population Mitotic Cells (%): 61%
  Population Normal (%): 93%
  Population Pyknosed Nuclei (%): 6%
  Population Tubulin-Different-Phenotype (%): 28%
  Total Cell Count: 883
[12]
  Population Fragmented Nuclei (%): 13%
  Population Healthy Nuclei (%): 79%
  Population Hoechst High Intensity Objects (%): 4%
  Population Membrane Permeable-Phenotype (%): 0%
  Population Mitochondria Different-Phenotype (%): 37%
  Population Normal (%): 95%
  Population Tubulin-Different-Phenotype (%): 26%
  Total Cell Count: 758

## CCn1c(-c2nc3cc(C(=O)N4CCCC(N)C4)ccc3n2C)cc2ccccc21.Cl (configuration not stated)
[1]
  Population Apoptotic (%): 54%
  Population Fragmented Nuclei (%): 9%
  Population Healthy Nuclei (%): 77%
  Population Hoechst High Intensity Objects (%): 7%
  Population Membrane Permeable-Phenotype (%): 0%
  Population Mitochondria Different-Phenotype (%): 52%
  Population Mitotic Cells (%): 45%
  Population Normal (%): 92%
  Population Pyknosed Nuclei (%): 13%
  Population Tubulin-Different-Phenotype (%): 33%
  Total Cell Count: 351
[2]
  Population Apoptotic (%): 47%
  Population Fragmented Nuclei (%): 5%
  Population Healthy Nuclei (%): 81%
  Population Hoechst High Intensity Objects (%): 6%
  Population Mitochondria Different-Phenotype (%): 69%
  Population Mitotic Cells (%): 52%
  Population Normal (%): 93%
  Population Tubulin-Different-Phenotype (%): 20%
  Total Cell Count: 312
[3]
  Population Apoptotic (%): 53%
  Population Fragmented Nuclei (%): 8%
  Population Healthy Nuclei (%): 74%
  Population Hoechst High Intensity Objects (%): 11%
  Population Membrane Permeable-Phenotype (%): 0%
  Population Mitochondria Different-Phenotype (%): 85%
  Population Mitotic Cells (%): 46%
  Population Normal (%): 88%
  Population Pyknosed Nuclei (%): 17%
  Population Tubulin-Different-Phenotype (%): 75%
  Total Cell Count: 406
[4]
  Population Fragmented Nuclei (%): 6%
  Population Healthy Nuclei (%): 78%
  Population Hoechst High Intensity Objects (%): 8%
  Population Normal (%): 91%
  Population Pyknosed Nuclei (%): 15%
  Population Tubulin-Different-Phenotype (%): 64%
  Total Cell Count: 398
[5]
  Population Apoptotic (%): 35%
  Population Fragmented Nuclei (%): 9%
  Population Healthy Nuclei (%): 80%
  Population Hoechst High Intensity Objects (%): 6%
  Population Membrane Permeable-Phenotype (%): 0%
  Population Mitochondria Different-Phenotype (%): 37%
  Population Mitotic Cells (%): 64%
  Population Normal (%): 93%
  Population Pyknosed Nuclei (%): 10%
  Population Tubulin-Different-Phenotype (%): 22%
  Total Cell Count: 459
[6]
  Population Apoptotic (%): 39%
  Population Healthy Nuclei (%): 79%
  Population Hoechst High Intensity Objects (%): 4%
  Population Mitochondria Different-Phenotype (%): 49%
  Population Mitotic Cells (%): 60%
  Population Normal (%): 95%
  Population Pyknosed Nuclei (%): 11%
  Population Tubulin-Different-Phenotype (%): 14%
  Total Cell Count: 383
[7]
  Population Apoptotic (%): 51%
  Population Fragmented Nuclei (%): 11%
  Population Healthy Nuclei (%): 70%
  Population Hoechst High Intensity Objects (%): 12%
  Population Membrane Permeable-Phenotype (%): 1%
  Population Mitochondria Different-Phenotype (%): 72%
  Population Mitotic Cells (%): 48%
  Population Normal (%): 87%
  Population Pyknosed Nuclei (%): 18%
  Population Tubulin-Different-Phenotype (%): 64%
  Total Cell Count: 449
[8]
  Population Apoptotic (%): 40%
  Population Fragmented Nuclei (%): 8%
  Population Healthy Nuclei (%): 78%
  Population Hoechst High Intensity Objects (%): 9%
  Population Membrane Permeable-Phenotype (%): 0%
  Population Mitochondria Different-Phenotype (%): 83%
  Population Mitotic Cells (%): 59%
  Population Normal (%): 90%
  Population Pyknosed Nuclei (%): 13%
  Population Tubulin-Different-Phenotype (%): 58%
  Total Cell Count: 471
[9]
  Population Apoptotic (%): 20%
  Population Fragmented Nuclei (%): 12%
  Population Healthy Nuclei (%): 79%
  Population Hoechst High Intensity Objects (%): 5%
  Population Membrane Permeable-Phenotype (%): 1%
  Population Mitochondria Different-Phenotype (%): 28%
  Population Mitotic Cells (%): 79%
  Population Normal (%): 94%
  Population Pyknosed Nuclei (%): 8%
  Population Tubulin-Different-Phenotype (%): 17%
  Total Cell Count: 771
[10]
  Population Apoptotic (%): 14%
  Population Fragmented Nuclei (%): 13%
  Population Healthy Nuclei (%): 81%
  Population Hoechst High Intensity Objects (%): 4%
  Population Membrane Permeable-Phenotype (%): 0%
  Population Mitochondria Different-Phenotype (%): 30%
  Population Mitotic Cells (%): 85%
  Population Normal (%): 95%
  Population Pyknosed Nuclei (%): 5%
  Population Tubulin-Different-Phenotype (%): 11%
  Total Cell Count: 640
[11]
  Population Apoptotic (%): 50%
  Population Fragmented Nuclei (%): 14%
  Population Healthy Nuclei (%): 73%
  Population Hoechst High Intensity Objects (%): 15%
  Population Membrane Permeable-Phenotype (%): 0%
  Population Mitochondria Different-Phenotype (%): 65%
  Population Mitotic Cells (%): 49%
  Population Normal (%): 84%
  Population Pyknosed Nuclei (%): 12%
  Population Tubulin-Different-Phenotype (%): 63%
  Total Cell Count: 605
[12]
  Population Apoptotic (%): 52%
  Population Fragmented Nuclei (%): 10%
  Population Healthy Nuclei (%): 79%
  Population Hoechst High Intensity Objects (%): 8%
  Population Mitochondria Different-Phenotype (%): 71%
  Population Mitotic Cells (%): 47%
  Population Normal (%): 91%
  Population Pyknosed Nuclei (%): 9%
  Total Cell Count: 613
